The species named for data set [1] is Mus musculus. As to the kind of experiment: Inhibition of hedgehog signaling pathway in mouse Light2 cells at 100 nM after 48 hrs by Gli-luciferase reporter gene assay relative to control. The format is cell-based. In outline: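 Single-concentration screen at 100 nM in Light II cells (NIH-3T3 with stable Gli-firefly luciferase reporter and Renilla luciferase vector), kept in DMEM/10% FBS with zeocin and G418 at 37°C, 5% CO₂. Cells treated 48 h; percent inhibition of Gli reporter from dual luciferase assay.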
In general terms: In a reporter assay the amount or activity of a reporter protein is the signal.

A short description of data set [2]: Inhibition of hedgehog signaling pathway in mouse Light2 cells after 48 hrs by Gli-luciferase reporter gene assay. Type of data set: cell-based.
The test system of data set [3] is Medulloblastoma cell. As to the kind of experiment: Anti-tumor activity against mouse Ptch+/- p53-/- medulloblastoma cells implanted in athymic nude mouse assessed as tumor growth inhibition at 10 to 20 mg/kg, po administered twice daily via gavage measured every other day during compound dosing. Type of data set: functional, organism-based. In outline: (§1)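 Allograft from spontaneous intracranial medulloblastomas of Ptch+/-p53-/- mice, first passaged subcutaneously in athymic nude mice; 1 mm³ fragments implanted by trocar into the right flank. Oral gavage twice a day started at 150–200 mm³, in 0.5% NaCMC suspension. Caliper length and width taken every other day, V = L×W²/2. Five mice per group, means ± SEM.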

Data set [4] relates to Mus musculus. Kind of data set: Toxicity in athymic nude mouse implanted with mouse Ptch+/- p53-/- medulloblastoma cells assessed as body weight loss at 10 to 20 mg/kg, po administered twice daily via gavage measured every other day during compound dosing. The format is organism-based. The settings on record: in vivo. In outline:
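Nude mice bearing subcutaneous right-flank Ptch+/-p53-/- medulloblastoma fragment allografts, dosed by oral gavage twice daily (vehicle 0.5% NaCMC suspension) once tumors reached 150–200 mm³. Body weights recorded alongside caliper tumor measurements taken every other day; five animals per group.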

For data set [5], the system named is Medulloblastoma cell. As to the kind of experiment: Anti-tumor activity against mouse Ptch+/- p53-/- medulloblastoma cells implanted in athymic nude mouse assessed as tumor growth inhibition at 20 mg/kg, po administered twice daily via gavage measured every other day during compound dosing. Type of data set: functional, organism-based. In outline: as §1

Active and inactive are the calls of the source. The rule behind the calls is not given here.

In general, inhibition refers to the change of the read-out against control, counted positive when it falls. In general, IC50 refers to the concentration that gives 50% inhibition. A higher IC50 goes with weaker potency in that assay. With `CN(C(=O)c1ccc(F)cc1C(F)(F)F)C1CCN(c2nnc(-c3ccnn3C)c3ccccc23)CC1` [TALADEGIB], the inhibition in the data set listed under Mus musculus [1] stood at 95%. The compound further had an IC50 in data set [2] of 2.26 nM.
As to `Cc1c(-c2ccnn2C)nnc(N2CCC(NC(=O)c3ccc(F)cc3C(F)(F)F)CC2)c1C`, in the data set filed under Mus musculus [1], the inhibition stood at 89.5%. Besides, in data set [2], the concentration for half-maximal inhibition (IC50) is 2.33 nM. For the same compound, the TGI entry with Medulloblastoma cell [3] is “Active”. Further, the Activity result with Mus musculus [4] was “Non-Toxic”.
Regarding `Cc1c(-c2ccc(C#N)cc2)nnc(N2CCC(NC(=O)c3ccc(F)cc3C(F)(F)F)CC2)c1C`, the inhibition in the data set filed under Mus musculus [1] is 111%. The compound also gave a concentration for half-maximal inhibition (IC50) in data set [2] of 8.5 nM.
Regarding `Cc1c(-c2ccnn2C)nnc(N2CCC(NC(=O)c3ccc(Sc4ccccc4)cc3C(F)(F)F)CC2)c1C`, the inhibition in the data set filed under Mus musculus [1] turned out to be 82.8%. In addition, the IC50 in data set [2] was found to be 32.5 nM.
The matching figures for `Cc1c(-c2ccnn2C)nnc(N2CCC(NC(=O)c3ccc(Oc4ccccc4F)cc3C(F)(F)F)CC2)c1C`: 91.5% and 16.6 nM.
In the case of `Cc1c(-c2ccnn2C)nnc(N2CCC(Nc3ccc(C(C)(C)O)cn3)CC2)c1C`, the inhibition in the data set filed under Mus musculus [1] was 31.8%. The compound further gave a 50% inhibitory concentration (IC50) in data set [2] of more than 100 nM.
The matching figures for `Cc1c(-c2ccnn2C)nnc(N2CCC(NC(=O)c3cc(F)ccc3C(F)(F)F)CC2)c1C`: 82% and 61.5 nM.
In the case of `Cc1c(-c2ccccc2)nnc(N2CCC(NC(=O)c3ccc(F)cc3C(F)(F)F)CC2)c1C`, the inhibition in the data set filed under Mus musculus [1] amounted to 90.2%. This compound had an IC50 in data set [2] of 25.5 nM.
The matching figures for `Cc1c(-c2ccnn2C)nnc(N2CCC(NC(=O)OC3CCCCC3)CC2)c1C`: 26.6% and more than 100 nM.
The matching figures for `Cc1c(-c2ccnn2C)nnc(N2CCC(Nc3ccc(C(C)(C)O)nn3)CC2)c1C`: 20.6% and more than 100 nM.
For `Cc1c(-c2ccnn2C)nnc(N2CCC(NC(=O)c3ccc(Oc4ccccc4)cc3C(F)(F)F)CC2)c1C`, the inhibition in the data set filed under Mus musculus [1] was 78.9%. The compound further yielded a 50% inhibitory concentration (IC50) in data set [2] of 36.5 nM.
Turning to `Cc1c(-c2ccnn2C)nnc(N2CCC(NC(=O)NC3CCCCCC3)CC2)c1C`, the inhibition in the data set listed under Mus musculus [1] is 45.7%. For the same compound, in data set [2], the IC50 is more than 100 nM.
Consider `Cc1c(-c2ccnn2C)nnc(N2CCC(N(C)C(=O)c3ccc(F)cc3C(F)(F)F)CC2)c1C`, for which the inhibition in the data set filed under Mus musculus [1] came out at 60.9%. The compound also had a 50% inhibitory concentration (IC50) in data set [2] of 30 nM.
For `COc1ccc(-c2nnc(N3CCC(NC(=O)c4ccc(F)cc4C(F)(F)F)CC3)c(C)c2C)cc1`, the inhibition in the data set filed under Mus musculus [1] was 74.5%. In addition, the 50% inhibitory concentration (IC50) in data set [2] worked out at 22 nM.
The matching figures for `Cc1c(-c2ccncc2)nnc(N2CCC(NC(=O)c3ccc(F)cc3C(F)(F)F)CC2)c1C`: 76% and 43.2 nM.
The matching figures for `Cc1c(-c2ccnn2C)nnc(N2CCC(NC(=O)c3cccc(F)c3)CC2)c1C`: 82.1% and more than 100 nM.
The compound `Cc1c(-c2ccnn2C)nnc(N2CCC(NC(=O)c3ccc(Cl)cc3C(F)(F)F)CC2)c1C` came in with a half-maximal inhibitory concentration (IC50) in data set [2] of 25.1 nM.
Turning to `Cc1c(-c2ccnn2C)nnc(N2CCC(Nc3cnc(C(C)(C)O)cn3)CC2)c1C`, in the data set filed under Mus musculus [1], the inhibition was found to be 10.8%. Further, the IC50 in data set [2] is more than 100 nM.
Regarding `CS(=O)(=O)c1ccc(C(=O)Nc2ccc(Cl)c(-c3ccccn3)c2)c(Cl)c1` [VISMODEGIB], in the data set listed under Mus musculus [1], the inhibition is 108%. In data set [2], this compound came in with a 50% inhibitory concentration (IC50) of 2.46 nM. Moreover, the TGI result in the data set with Medulloblastoma cell [5] was “Active”.
Regarding `Cc1c(-c2ccnn2C)nnc(N2CCC(NC(=O)c3ccccc3C(F)(F)F)CC2)c1C`, the inhibition in the data set filed under Mus musculus [1] was 79.7%. Further, the half-inhibitory concentration (IC50) in data set [2] is 32.8 nM.
On to `Cc1c(-c2ccnn2C)nnc(N2CCC(NC(=O)Nc3ccccc3)CC2)c1C`, for which the inhibition in the data set filed under Mus musculus [1] turned out to be 26.2%. In data set [2], this compound yielded a half-maximal inhibitory concentration (IC50) of more than 100 nM.
Turning to `Cc1c(-c2ccnn2C)nnc(N2CCC(NC(=O)Oc3ccccc3)CC2)c1C`, in the data set filed under Mus musculus [1], the inhibition was found to be 41.2%. Further, the IC50 in data set [2] is more than 100 nM.
Regarding `Cc1c(-c2ccccc2Cl)nnc(N2CCC(NC(=O)c3ccc(F)cc3C(F)(F)F)CC2)c1C`, the inhibition in the data set listed under Mus musculus [1] came to 106%. For the same compound, inhibition in data set [2] was half-maximal at 7.02 nM (IC50).
For `Cc1c(-c2ccnn2C)nnc(N2CCN(C(=O)c3ccc(F)cc3C(F)(F)F)CC2)c1C`, the inhibition in the data set listed under Mus musculus [1] is -6.57%. Also, in data set [2], the IC50 was more than 100 nM.
`Cc1ccc(-c2nnc(N3CCC(NC(=O)c4ccc(F)cc4C(F)(F)F)CC3)c(C)c2C)cc1`: in the data set filed under Mus musculus [1], the inhibition stood at 101%. Further, the 50% inhibitory concentration (IC50) in data set [2] came out at 12.2 nM.
Take `Cc1c(-c2ccc(Cl)cc2)nnc(N2CCC(NC(=O)c3ccc(F)cc3C(F)(F)F)CC2)c1C`: in the data set filed under Mus musculus [1], the inhibition was 85%. This compound also had a half-inhibitory concentration (IC50) in data set [2] of 43.8 nM.
As for `Cc1c(-c2ccnn2C)nnc(N2CCC(Nc3cnc(S(C)(=O)=O)cn3)CC2)c1C`, the inhibition in the data set filed under Mus musculus [1] was 23.8%. The compound also returned a concentration for half-maximal inhibition (IC50) in data set [2] of more than 100 nM.
Take `Cc1c(-c2ccnn2C)nnc(N2CCC(NC(=O)Nc3cccnc3)CC2)c1C`: in the data set filed under Mus musculus [1], the inhibition is 3.47%. For the same compound, the half-inhibitory concentration (IC50) in data set [2] is more than 100 nM.
The matching figures for `Cc1c(-c2ccnn2C)nnc(N2CCC(NC(=O)c3c(F)cccc3C(F)(F)F)CC2)c1C`: 79.8% and 42.9 nM.
As to `Cc1c(-c2ccnn2C)nnc(N2CC[C@@H](NC(=O)c3ccc(F)cc3C(F)(F)F)C2)c1C`, the inhibition in the data set filed under Mus musculus [1] was 54.1%. Half-maximal inhibition in data set [2] (IC50) was put at 36.4 nM.
`Cc1c(-c2ccnn2C)nnc(N2CCC(NC(=O)NC3CCCC3)CC2)c1C`: the inhibition in the data set filed under Mus musculus [1] is 24.4%. The compound further had an IC50 in data set [2] of more than 100 nM.

The record behind these values is ChEMBL document CHEMBL4118161, “Synthesis and evaluation of novel dimethylpyridazine derivatives as hedgehog signaling pathway inhibitors” (Bioorg Med Chem, 2018).
